Results taken from ChEMBL document CHEMBL2390928.
Activity calls are given as the source filed them. The rule behind the calls is not given here.

How the values were obtained:
[1] = organism: Bos taurus; test: Displacement of [3H]-colchicine from bovine brain tubulin at 5 uM after 10 mins relative to control
Summary of the method: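 Electrophoretically homogeneous bovine brain tubulin, 1.0 µM, incubated 10 min at 37 °C with 5.0 µM [3H]colchicine and 5.0 µM inhibitor; colchicine binding inhibition expressed as percent ± SD.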

[2] = Inhibition of bovine brain tubulin assembly after 20 mins by spectrophotometric analysis; set-up: species or system Bos taurus
Summary of the method: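 Electrophoretically homogeneous bovine brain tubulin is used at 10 µM (1.0 mg/mL) with varying inhibitor concentrations. After 15 min preincubation at 30 °C, 0.4 mM GTP is added.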

[3] = Ratio of EC50 for induction of microtubule depolymerization in rat A10 cells to IC50 for human MDA-MB-435 cells
Summary of the method: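 This ratio divides the A-10 EC50 by the MDA-MB-435 melanoma IC50. […] The IC50 is from the sulforhodamine B proliferation assay, 3–5 independent experiments.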

[4] = Induction of interphase microtubule depolymerization in rat A10 cells after 18 to 24 hrs by indirect immunofluorescence assay; type: cell-based
Summary of the method: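 Rat aortic smooth muscle A-10 cells are treated for 18 h, fixed in cold methanol, and stained for microtubules with a β-tubulin antibody by indirect immunofluorescence. […] It is computed per experiment over a wide concentration range, from at least 3 independent experiments, and reported as mean ± SD.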

[5] = system: MDA-MB-435; test: Cytotoxicity against human MDA-MB-435 cells assessed as growth inhibition after 48 hrs by SRB assay; type: functional, cell-based; settings: MDA-MB-435, 48 h
[6] = system: HeLa; test: Resistance ratio of IC50 for human HeLa cells expressing beta-3 tubulin to IC50 for human HeLa cells; type: functional
Summary of the method: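 HeLa WT βIII cells are HeLa cells transfected with the βIII-tubulin gene. IC50 in this line and in parental HeLa is taken from the sulforhodamine B assay (3–5 independent experiments). Rr is the βIII-line IC50 divided by the parental HeLa IC50.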

[7] = system: HeLa; test: Cytotoxicity against human HeLa cells assessed as growth inhibition after 48 hrs by SRB assay; type: functional, cell-based
[8] = system: SK-OV-3; test: Resistance ratio of IC50 for human SKOV3 cells expressing MDR1 to IC50 for human SKOV3 cells; type: functional
Summary of the method: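 Relative resistance (Rr) is the IC50 in Pgp-expressing SK-OV-3 MDR-1-6/6 cells divided by the IC50 in parental SK-OV-3 cells.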

[9] = system: SK-OV-3; test: Cytotoxicity against human SKOV3 cells assessed as growth inhibition after 48 hrs by SRB assay; type: functional, cell-based; settings: SK-OV-3, 48 h
[10] = system: MOLT-4; test: Growth inhibition of human MOLT4 cells; type: functional
[11] = system: HL-60(TB); test: Growth inhibition of human HL-60(TB) cells; type: functional
[12] = system: K562; test: Growth inhibition of human K562 cells; type: functional
[13] = system: CCRF-CEM; test: Growth inhibition of human CCRF-CEM cells; type: functional
[14] = system: MDA-MB-435; test: Cell cycle arrest in human MDA-MB-435 cells assessed as increase in accumulation at G2/M phase at 44.1 to 73.5 nM after 18 hrs by FACS flow cytometric analysis; type: functional, cell-based
Summary of the method: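 Cells harvested, stained with Krishan's reagent (propidium iodide), analysed by flow cytometry; propidium iodide intensity plotted against event count to give cell cycle distribution.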

[15] = system: MDA-MB-468; test: Growth inhibition of human MDA-MB-468 cells; type: functional
[16] = system: BT-549; test: Growth inhibition of human BT549 cells; type: functional
[17] = system: Hs-578T; test: Growth inhibition of human Hs578T cells; type: functional
[18] = system: MCF7; test: Growth inhibition of human MCF7 cells; type: functional
[19] = system: MDA-MB-231; test: Growth inhibition of human MDA-MB-231 cells; type: functional
[20] = system: DU-145; test: Growth inhibition of human DU145 cells; type: functional
[21] = system: PC-3; test: Growth inhibition of human PC3 cells; type: functional
[22] = system: TK-10; test: Growth inhibition of human TK10 cells; type: functional
[23] = system: UO-31; test: Growth inhibition of human UO31 cells; type: functional
[24] = system: SN12C; test: Growth inhibition of human SN12C cells; type: functional
[25] = system: RXF 393; test: Growth inhibition of human RXF393 cells; type: functional
[26] = system: ACHN; test: Growth inhibition of human ACHN cells; type: functional
[27] = system: A498; test: Growth inhibition of human A498 cells; type: functional
[28] = system: 786-0; test: Growth inhibition of human 786-0 cells; type: functional
[29] = Growth inhibition of human NCI-ADR-RES cells; type: functional
[30] = system: SK-OV-3; test: Growth inhibition of human SKOV3 cells; type: functional
[31] = system: OVCAR-8; test: Growth inhibition of human OVCAR8 cells; type: functional
[32] = system: OVCAR-5; test: Growth inhibition of human OVCAR5 cells; type: functional
[33] = system: OVCAR-3; test: Growth inhibition of human OVCAR3 cells; type: functional
[34] = system: OVCAR-4; test: Growth inhibition of human OVCAR4 cells; type: functional
[35] = system: UACC-62; test: Growth inhibition of human UACC62 cells; type: functional
[36] = system: SK-MEL-28; test: Growth inhibition of human SK-MEL-28 cells; type: functional
[37] = system: SK-MEL-5; test: Growth inhibition of human SK-MEL-5 cells; type: functional
[38] = system: SK-MEL-2; test: Growth inhibition of human SK-MEL-2 cells; type: functional
[39] = system: MDA-MB-435; test: Growth inhibition of human MDA-MB-435 cells; type: functional
[40] = system: Malme-3M; test: Growth inhibition of human MALME-3M cells; type: functional
[41] = system: M14; test: Growth inhibition of human M14 cells; type: functional
[42] = system: LOX IMVI; test: Growth inhibition of human LOXIMVI cells; type: functional
[43] = system: U-251; test: Growth inhibition of human U251 cells; type: functional
[44] = system: SNB-19; test: Growth inhibition of human SNB19 cells; type: functional
[45] = system: SNB-75; test: Growth inhibition of human SNB75 cells; type: functional
[46] = system: SF-539; test: Growth inhibition of human SF539 cells; type: functional
[47] = system: SF-295; test: Growth inhibition of human SF295 cells; type: functional
[48] = system: SW-620; test: Growth inhibition of human SW620 cells; type: functional
[49] = system: SF-268; test: Growth inhibition of human SF268 cells; type: functional
[50] = system: KM12; test: Growth inhibition of human KM12 cells; type: functional
[51] = system: HT-29; test: Growth inhibition of human HT-29 cells; type: functional
[52] = system: HCT-116; test: Growth inhibition of human HCT116 cells; type: functional
[53] = system: HCT-15; test: Growth inhibition of human HCT15 cells; type: functional
[54] = Growth inhibition of human HCC2998 cells; type: functional; settings: HCC 2998
[55] = system: COLO 205; test: Growth inhibition of human COLO205 cells; type: functional
[56] = system: NCI-H522; test: Growth inhibition of human NCI-H522 cells; type: functional
[57] = system: NCI-H322M; test: Growth inhibition of human NCI-H322M cells; type: functional
[58] = system: NCI-H460; test: Growth inhibition of human NCI-H460 cells; type: functional
[59] = system: NCI-H23; test: Growth inhibition of human NCI-H23 cells; type: functional
[60] = system: NCI-H226; test: Growth inhibition of human NCI-H226 cells; type: functional
[61] = system: HOP-62; test: Growth inhibition of human HOP62 cells; type: functional
[62] = system: HOP-92; test: Growth inhibition of human HOP92 cells; type: functional
[63] = Growth inhibition of human EKVX cells; type: functional
[64] = system: A549; test: Growth inhibition of human A549 cells; type: functional
[65] = system: SR; test: Growth inhibition of human SR cells; type: functional
[66] = system: RPMI-8226; test: Growth inhibition of human RPMI8226 cells; type: functional

COc1ccc(N(C)c2nc(C)nc3[nH]ccc23)cc1
inhibition [1]: 70%
IC50 [2]: 2600 nM

CCN(c1ccc(OC)cc1)c1nc(N)nc2[nH]c3ccccc3c12
Ratio [3]: 8.4
EC50 [4]: 198 nM
IC50 [5]: 23.5 nM
inhibition [1]: 76%
IC50 [2]: 1700 nM
Ratio IC50 [6]: 1.4
IC50 [7]: 32.8 nM
Ratio IC50 [8]: 1.4
IC50 [9]: 53 nM

COc1ccc(N(C)c2nc(N)nc3[nH]c4ccccc4c23)cc1
GI50 [10]: 47.7 nM
GI50 [11]: 32.2 nM
GI50 [12]: < 10 nM
GI50 [13]: 41.1 nM
EC50 [4]: 105 nM
IC50 [5]: 14.7 nM
inhibition [1]: 84%
IC50 [2]: 1400 nM
IC50 [7]: 21.3 nM
IC50 [9]: 27.6 nM
Activity [14]: Active
GI50 [15]: 26.9 nM
GI50 [16]: 94.5 nM
GI50 [17]: 11.5 nM
GI50 [18]: 16.4 nM
GI50 [19]: 64.6 nM
GI50 [20]: 31.4 nM
GI50 [21]: 44.3 nM
GI50 [22]: 56.2 nM
GI50 [23]: 53.7 nM
GI50 [24]: 80.1 nM
GI50 [25]: 16.9 nM
GI50 [26]: 89.6 nM
GI50 [27]: 15.8 nM
GI50 [28]: 49 nM
GI50 [29]: 11.5 nM
GI50 [30]: 29.9 nM
GI50 [31]: 42.3 nM
GI50 [32]: 51.2 nM
GI50 [33]: 12.9 nM
GI50 [34]: 52.7 nM
GI50 [35]: 27 nM
GI50 [36]: < 10 nM
GI50 [37]: 32.3 nM
GI50 [38]: 19.7 nM
GI50 [39]: < 10 nM
GI50 [40]: 304 nM
GI50 [41]: 16.6 nM
GI50 [42]: 68.4 nM
GI50 [43]: 37.3 nM
GI50 [44]: 50.9 nM
GI50 [45]: 12.7 nM
GI50 [46]: 24.2 nM
GI50 [47]: 26 nM
GI50 [48]: 19 nM
GI50 [49]: 37.7 nM
GI50 [50]: 13.2 nM
GI50 [51]: 31 nM
GI50 [52]: 29.8 nM
GI50 [53]: 26.1 nM
GI50 [54]: 23.6 nM
GI50 [55]: 25.8 nM
GI50 [56]: < 10 nM
GI50 [57]: 64.2 nM
GI50 [58]: 30 nM
GI50 [59]: 31.8 nM
GI50 [60]: 133 nM
GI50 [61]: 40 nM
GI50 [62]: 242 nM
GI50 [63]: 16.7 nM
GI50 [64]: 36.4 nM
GI50 [65]: < 10 nM
GI50 [66]: 41.1 nM

CCOc1ccc(N(C)c2nc(N)nc3[nH]c4ccccc4c23)cc1
Ratio [3]: 6.5
EC50 [4]: 83 nM
IC50 [5]: 14.4 nM
inhibition [1]: 82%
IC50 [2]: 1700 nM
Ratio IC50 [6]: 0.8
IC50 [7]: 23.1 nM
Ratio IC50 [8]: 1.3
IC50 [9]: 23 nM

CC(=O)O[C@H]1C(=O)[C@@]2(C)[C@H]([C@H](OC(=O)c3ccccc3)[C@]3(O)C[C@H](OC(=O)[C@H](O)[C@@H](NC(=O)c4ccccc4)c4ccccc4)C(C)=C1C3(C)C)[C@]1(OC(C)=O)CO[C@@H]1C[C@@H]2O [PACLITAXEL]
IC50 [9]: 4.4 nM

COc1ccc(/C=C\c2cc(OC)c(OC)c(OC)c2)cc1O [COMBRETASTATIN A4]
EC50 [4]: 13 nM
IC50 [7]: 4.7 nM
IC50 [9]: 9.7 nM
